Assay results taken from ChEMBL document CHEMBL1155126, “2-N-Methyl modifications and SAR studies of manzamine A” (Bioorg Med Chem, 2008).
Converted amounts (≈) assume the structure as drawn. The source made the active and inactive calls. The calls are words filed in the database; no cut-off is given here.

Columns and labels:
[1] = tested on: Plasmodium falciparum; assay: Antimalarial activity after 72 hrs against chloroquine-sensitive Plasmodium falciparum D6 at 8 uM as LDH activity; assay type: functional, organism-based
[2] = tested on: Plasmodium falciparum; assay: Antimalarial activity after 72 hrs against chloroquine-resistant Plasmodium falciparum W2 at 8 uM as LDH activity; assay type: functional, organism-based
[3] = tested on: Vero; assay: Cytotoxicity against african green monkey Vero cells at 17 uM after 48 hrs by neutral red assay; assay type: cell-based; settings: chlorocebus sabaeus
In short: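 Vero cells seeded at 25,000 cells/well and incubated 24 h. Samples added at a range of concentrations, top concentration 17 µM, then incubated a further 48 h. Viable cells measured by Neutral Red uptake. IC50 taken from dose-response curves; doxorubicin positive control.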

[4] = tested on: Candida albicans; assay: Antimicrobial activity against Candida albicans ATCC 90028 at 87 uM; assay type: functional, organism-based
[5] = tested on: Cryptococcus neoformans; assay: Antimicrobial activity against Cryptococcus neoformans ATCC 90113; assay type: functional, organism-based
In short: (§1)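 Broth microdilution following modified CLSI methods; M. intracellulare by a modified Franzblau method. Samples serially diluted in 20% DMSO/saline and plated in duplicate. Inocula set by OD630 of suspensions in incubation broth. Growth read at 630 nm, or fluorescence 544ex/590em for M. intracellulare, before and after incubation. MIC is the lowest concentration with no detectable growth. MFC/MBC comes from subculturing clear wells onto agar.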

[6] = tested on: Staphylococcus aureus; assay: Antimicrobial activity against methicillin-resistant Staphylococcus aureus ATCC 43300 at 87 uM; assay type: functional, organism-based
[7] = tested on: Mycobacterium intracellulare; assay: Antimicrobial activity against Mycobacterium intracellular ATCC 23068 at 87 uM; assay type: functional, organism-based
[8] = tested on: Escherichia coli; assay: Antimicrobial activity against Escherichia coli ATCC 35218; assay type: functional, organism-based
In short: (§2)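 Modified CLSI broth microdilution; M. intracellulare by a modified Franzblau method. Samples were serially diluted in 20% DMSO/saline and tested in duplicate. Inocula were set by OD630 in broth. Growth was read before and after incubation at 630 nm, or by fluorescence 544ex/590em for A. fumigatus and M. intracellulare. MIC is the lowest concentration with no detectable growth; MFC/MBC is the lowest concentration giving no growth after 5 µL is subcultured to agar.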

[9] = tested on: Pseudomonas aeruginosa; assay: Antimicrobial activity against Pseudomonas aeruginosa ATCC 27853; assay type: functional, organism-based; in short: as §2
[10] = tested on: Aspergillus fumigatus; assay: Antimicrobial activity against Aspergillus fumigatus ATCC 90906; assay type: functional, organism-based; in short: as §2
[11] = tested on: Plasmodium falciparum; assay: Antimalarial activity after 72 hrs against chloroquine-resistant Plasmodium falciparum W2 as LDH activity; assay type: functional, organism-based; settings: W2, 72 h
In short: (§3)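 D6 or W2 parasitised red cells (2% parasitemia, 2% hematocrit) in RPMI 1640 with 10% human serum and 60 µg/mL amikacin, added to serially diluted samples. Cultures were gassed with 90% N2/5% O2/5% CO2 and held 72 h at 37 °C. Parasite LDH was read with Malstat reagent plus NBT/PES, stopped with 5% acetic acid, at 650 nm.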

[12] = Selectivity index, ratio of IC50 for african green monkey (Cercopithecus aethiops) Vero cells to IC50 for chloroquine-sensitive Plasmodium falciparum D6; assay type: toxicity, cell-based; settings: read-out: Ratio IC50
In short: (§4)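 Ratio of Vero IC50 (neutral red, 48 h exposure) to P. falciparum IC50 from the 72 h LDH assay on the matching strain (W2 or D6).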

[13] = tested on: Plasmodium falciparum; assay: Antimalarial activity after 72 hrs against chloroquine-sensitive Plasmodium falciparum D6 as LDH activity; assay type: functional, organism-based; settings: D6, 72 h; in short: as §3
[14] = Selectivity index, ratio of IC50 for african green monkey (Cercopithecus aethiops) Vero cells to IC50 for chloroquine-resistant Plasmodium falciparum W2; assay type: toxicity, cell-based; settings: read-out: Ratio IC50; in short: as §4
[15] = tested on: Vero; assay: Cytotoxicity against african green monkey Vero cells after 48 hrs by neutral red assay; assay type: cell-based; settings: Chlorocebus sabaeus
In short: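 Vero monkey kidney fibroblasts were seeded at 25,000 cells/well and grown 24 h. Samples at graded concentrations were then added for 48 h. Viable cells were counted by neutral red uptake, and IC50 was taken from dose-response curves, with doxorubicin as positive control.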

[16] = tested on: Candida albicans; assay: Antimicrobial activity against Candida albicans ATCC 90028; assay type: functional, organism-based; in short: as §2
[17] = tested on: Candida albicans; assay: Antimicrobial activity against Candida albicans ATCC 90028 at 91 uM; assay type: functional, organism-based
[18] = tested on: Staphylococcus aureus; assay: Antimicrobial activity against methicillin-resistant Staphylococcus aureus ATCC 43300; assay type: functional, organism-based
In short: as §2, with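 “broth.” for “broth. Growth was read before and after incubation at 630 nm, or by fluorescence 544ex/590em for A. fumigatus and M. intracellulare.”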

[19] = tested on: Staphylococcus aureus; assay: Antimicrobial activity against methicillin-resistant Staphylococcus aureus ATCC 43300 at 91 uM; assay type: functional, organism-based
[20] = tested on: Mycobacterium intracellulare; assay: Antimicrobial activity against Mycobacterium intracellular ATCC 23068; assay type: functional, organism-based; in short: as §1
[21] = tested on: Staphylococcus aureus; assay: Antimicrobial activity against methicillin-resistant Staphylococcus aureus ATCC 43300 at 3.0 uM; assay type: functional, organism-based
[22] = tested on: Candida albicans; assay: Antimicrobial activity against Candida albicans ATCC 90028 at 89 uM; assay type: functional, organism-based
[23] = tested on: Cryptococcus neoformans; assay: Antimicrobial activity against Cryptococcus neoformans ATCC 90113 at 89 uM; assay type: functional, organism-based
[24] = tested on: Staphylococcus aureus; assay: Antimicrobial activity against methicillin-resistant Staphylococcus aureus ATCC 43300 at 89 uM; assay type: functional, organism-based
[25] = tested on: Mycobacterium intracellulare; assay: Antimicrobial activity against Mycobacterium intracellular ATCC 23068 at 89 uM; assay type: functional, organism-based
[26] = tested on: Hepatitis C virus; assay: Antiviral activity against HCV at 10 uM; assay type: functional, Hepacivirus hominis
In short: (§5)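 HCV replicon in Huh-7 cells. Compound tested at 10 µM in triplicate, added immediately after seeding. HCV RNA and rRNA measured as ΔCt values and reported as % inhibition of each.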

[27] = tested on: Hepatitis C virus; assay: Antiviral activity against HCV in Huh7 cells at 10 uM by replicon assay; assay type: functional, Hepacivirus hominis, Huh-7; in short: as §5
[28] = tested on: Cryptococcus neoformans; assay: Antimicrobial activity against Cryptococcus neoformans ATCC 90113

Row | SMILES | Activity [3] | IC50 [5] | Activity [8] | Activity [9] | Activity [10] | IC50 [11] | selectivity ratio [12] | IC50 [13] | selectivity ratio [14] | IC50 [20] | MBC [20] | MIC [20] | further results
1 | CO[C@]12C=C(c3c4[nH]c5ccccc5c4cc[n+]3C)C3CCN(CCCC/C=C\CC1)C[C@@]31C[C@@H]3/C=C\CCCCN3[C@H]12.O=S(=O)([O-])C(F)(F)F (some centres undefined) | Non-toxic | 52 µM | inactive | inactive | inactive |  |  |  |  |  |  |  | Activity [1]: inactive; Activity [2]: inactive; Activity [4]: inactive; MFC [5]: 87 µM; MIC [5]: 87 µM; Activity [6]: inactive; Activity [7]: inactive
2 | O[C@]12C=C(c3nccc4c3[nH]c3ccccc34)[C@@H]3CCN(CCCC/C=C\CC1)C[C@@]31C[C@@H]3/C=C\CCCCN3[C@H]12 [MANZAMINE A] |  | 2.7 µM | inactive | inactive | inactive | 0.02 µM | 29.4 | 0.017 µM | 25.2 | 0.18 µM | 2.84 µM (≈ 1.56 µg/mL) | 0.36 µM (≈ 0.198 µg/mL) | IC50 [15]: 0.501 µM; IC50 [16]: 16.4 µM; Activity [17]: inactive; MFC [5]: 23 µM (≈ 12.6 µg/mL); MIC [5]: 5.7 µM (≈ 3.13 µg/mL); IC50 [18]: 0.18 µM; Activity [19]: inactive
3 | CCN(CC)CCCC(C)Nc1ccnc2cc(Cl)ccc12 (centres undefined) [CHLOROQUINE] | Non-toxic |  |  |  |  |  |  |  |  |  |  |  | 
4 | O=C(O)c1cn(C2CC2)c2cc(N3CCNCC3)c(F)cc2c1=O [CIPROFLOXACIN] |  |  |  |  |  |  |  |  |  | 1.1 µM | 3 µM (≈ 0.994 µg/mL) | 1.5 µM (≈ 0.497 µg/mL) | MIC [18]: 1.5 µM (≈ 0.497 µg/mL); Activity [21]: inactive
5 | Cn1c2ccccc2c2ccnc(C3=C[C@@]4(O)CC/C=C\CCCCN5CCC3[C@]3(C[C@@H]6/C=C\CCCCN6[C@H]34)C5)c21 (some centres undefined) [9N-METHYLMANZAMINE A] | Non-toxic |  | inactive | inactive | inactive |  |  |  |  |  |  |  | Activity [1]: inactive; Activity [2]: inactive; Activity [22]: inactive; Activity [23]: inactive; Activity [24]: inactive; Activity [25]: inactive
6 | C[n+]1ccc2c([nH]c3ccccc32)c1C1=C[C@@]2(O)CC/C=C\CCCCN3CCC1[C@]1(C[C@@H]4/C=C\CCCCN4[C@H]12)C3.O=S(=O)([O-])C(F)(F)F (some centres undefined) | Non-toxic | 71.1 µM | inactive | inactive | inactive | 1.01 µM | > 24 | 0.736 µM | > 17.5 | 17.8 µM | 44.5 µM | 44.5 µM | Activity [22]: inactive; Activity [23]: inactive; IC50 [18]: 44.5 µM; MBC [18]: 89 µM; MIC [18]: 89 µM; Activity [26]: 99.87%; Activity [27]: 100%
7 | C[C@@H]1CC[C@H]2[C@@H](C)C(=O)O[C@@H]3O[C@@]4(C)CC[C@@H]1[C@]32OO4 [ARTEMISININ] | Non-toxic |  |  |  |  | 0.0045 µM | > 2700 | 0.0063 µM | > 3700 |  |  |  | 
8 | C[C@@H]1[C@H](O)[C@@H](C)/C=C/C=C/C=C/C=C/C=C/C=C/C=C/[C@H](O[C@@H]2O[C@H](C)[C@@H](O)[C@H](N)[C@@H]2O)C[C@@H]2O[C@](O)(C[C@@H](O)C[C@@H](O)[C@H](O)CC[C@@H](O)C[C@@H](O)CC(=O)O[C@H]1C)C[C@H](O)[C@H]2C(=O)O [AMPHOTERICIN B] |  |  |  |  |  |  |  |  |  |  |  |  | MFC [16]: 1.35 µM (≈ 1.25 µg/mL); MFC [23]: 1.35 µM (≈ 1.25 µg/mL); MIC [23]: 1.35 µM (≈ 1.25 µg/mL); IC50 [28]: 0.8 µM
